In brackets after ≈: the same amount, converted by molar mass. Activity calls are given as the source filed them. The calls are words filed in the database; no cut-off is given here.
Experiments:
Salmonella paratyphi [1] = assay: Antibacterial activity against Salmonella paratyphi A CICC 20501 assessed as bacterial growth inhibition incubated for 18 to 24 hrs by microtiter broth dilution method; assay type: functional, Salmonella enterica subsp. enterica serovar Paratyphi A; conditions: Salmonella enterica, time 18-24 hrs
Method in brief: (§1)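 Log-phase bacteria grown at 37 °C in MHB, diluted to 10^5 CFU/mL, mixed 1:1 with serial peptide dilutions (peptide diluted in 0.01% acetic acid, 0.2% BSA); 37 °C for 18-24 h. MIC read by OD492 as lowest concentration giving no growth; mean of 3-5 independent experiments.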

[2] = test system: Salmonella enterica subsp. enterica serovar Paratyphi B; assay: Antibacterial activity against Salmonella paratyphi B CICC 21495 assessed as bacterial growth inhibition incubated for 18 to 24 hrs by microtiter broth dilution method; assay type: functional; conditions: time 18-24 hrs; method in brief: as §1
Salmonella paratyphi [3] = assay: Antibacterial activity against Salmonella paratyphi C CICC 21512 assessed as bacterial growth inhibition incubated for 18 to 24 hrs by microtiter broth dilution method; assay type: functional; conditions: Salmonella enterica, time 18-24 hrs; method in brief: as §1
Shigella flexneri = assay: Antibacterial activity against Shigella flexneri CMCC 51571 assessed as bacterial growth inhibition incubated for 18 to 24 hrs by microtiter broth dilution method; assay type: functional; conditions: time 18-24 hrs
Method in brief: (§2)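 Log-phase cells (grown overnight at 37 °C, subcultured in MHB) diluted to 10^5 CFU/mL in MHB and mixed 1:1 with serial peptide dilutions prepared in 0.01% acetic acid/0.2% BSA. Incubated 37 °C for 18-24 h. MIC is the lowest concentration giving no growth by OD492. Reported as the average of 3-5 independent experiments.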

Salmonella enterica = assay: Antibacterial activity against Salmonella choleraesuis ATCC 13312 assessed as bacterial growth inhibition incubated for 18 to 24 hrs by broth dilution method; assay type: functional; conditions: time 18-24 hrs; method in brief: as §1
Salmonella enteritidis = assay: Antibacterial activity against Salmonella enteritidis CICC 21527 assessed as bacterial growth inhibition incubated for 18 to 24 hrs by microtiter broth dilution method; assay type: functional, Salmonella enterica subsp. enterica serovar Enteritidis; conditions: Salmonella enterica, time 18-24 hrs; method in brief: as §2
Vibrio parahaemolyticus = assay: Antibacterial activity against Vibrio parahaemolyticus CICC 21617 assessed as bacterial growth inhibition incubated for 18 to 24 hrs by broth dilution method; assay type: functional; conditions: time 18-24 hrs; method in brief: as §2
Bacillus cereus = assay: Antibacterial activity against Bacillus cereus CMCC 63301 assessed as bacterial growth inhibition incubated for 18 to 24 hrs by microtiter broth dilution method; assay type: functional; conditions: time 18-24 hrs; method in brief: as §2
Micrococcus luteus = assay: Antibacterial activity against Micrococcus luteus CMCC 28001 assessed as bacterial growth inhibition incubated for 18 to 24 hrs by microtiter broth dilution method; assay type: functional; conditions: time 18-24 hrs; method in brief: as §2
Bacillus pumilus = assay: Antibacterial activity against Bacillus pumilus CMCC 63202 assessed as bacterial growth inhibition incubated for 18 to 24 hrs by microtiter broth dilution method; assay type: functional; conditions: time 18-24 hrs; method in brief: as §2
Pseudomonas fluorescens = assay: Antibacterial activity against Pseudomonas fluorescens CICC 21620 assessed as bacterial growth inhibition incubated for 18 to 24 hrs by microtiter broth dilution method; assay type: functional; conditions: time 18-24 hrs; method in brief: as §2
Candida albicans = assay: Antifungal activity against Candida albicans ATCC 10231 assessed as fungal growth inhibition incubated for 18 to 24 hrs by microtiter broth dilution method; assay type: functional; conditions: time 18-24 hrs; method in brief: as §2
Erythrocyte = assay: Hemolytic activity against human red blood cells assessed as concentration required to cause 10% hemoglobin release measured after 1 hr by microplate reader analysis; assay type: ADME, cell-based
Method in brief: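 Fresh heparinized human RBCs washed three times in 10 mM PBS pH 7.4 and resuspended to about 1% (v/v) (5.4 × 10^8 cells/mL). Mixed 1:1 with peptide in PBS for 1 h at 37 °C, then centrifuged. Supernatant hemoglobin read at A540. PBS set as 0% and 0.1% Triton X-100 as 100% hemolysis. MHC is the concentration causing 10% hemolysis.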

[4] = Therapeutic index, ratio of MHC10 for human RBC to geometric mean of peptide MIC for Escherichia coli O157:H7 CICC 21530; assay type: toxicity; conditions: human red blood cells (RBC), pooled result: one value given for 11 cell lines, strains, targets or settings, read-out: TI
Method in brief: (§3)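 Therapeutic index = MHC (peptide concentration giving 10% hemolysis of human RBCs, 1 h, 37 °C, A540) divided by geometric mean of MICs from broth microdilution (10^5 CFU/mL in MHB, 37 °C, 18-24 h, OD492).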

[5] = Therapeutic index, ratio of MHC10 for human RBC to geometric mean of peptide MIC for Staphylococcus aureus ATCC 29213; assay type: toxicity; conditions: human red blood cells (RBC), pooled result: one value given for 9 cell lines, strains, targets or settings, read-out: TI; method in brief: as §3
[6] = Hemolytic activity against human red blood cells assessed as hemoglobin release at 64 uM measured after 1 hr by microplate reader analysis relative to control; assay type: ADME, cell-based, Erythrocyte; conditions: read-out: Activity
Method in brief: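 Fresh heparinized human RBCs washed in 10 mM PBS pH 7.4, ~1% (v/v) suspension mixed 1:1 with peptide in PBS, 1 h at 37 °C; after centrifugation, supernatant absorbance at 540 nm. Percent hemolysis relative to PBS (0%) and 0.1% Triton X-100 (100%).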

RAW264.7 = assay: Cytotoxicity against mouse RAW264.7 cells assessed as increase in cell viability at 64 uM incubated for 24 hrs by MTT assay relative to control; assay type: cell-based; conditions: raw264.7, 24 h
Method in brief: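 RAW264.7 macrophages were grown in DMEM with 10% FBS, 2 mM glutamine and penicillin/streptomycin at 37 °C in 5% CO2. Cells seeded at 1.0-2.0 × 10^4 per well and treated with peptide (final 0.25-64 µM) for 24 h at 37 °C. MTT at 0.5 mg/mL added for 4 h, formazan dissolved in DMSO, read at 570 nm.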

Cell membrane [7] = assay: Induction of inner membrane permeabilization in Escherichia coli O157:H7 CICC 21530 assessed as cytoplasmic beta-galactosidase release at 1 times MIC using ONPG as substrate by […]; assay type: subcellular
Cell membrane [8] = assay: Induction of cell membrane depolarization in Escherichia coli O157:H7 CICC 21530 assessed as increase in fluorescence intensity at 0.5 to 2 times MIC preincubated for 90 mins followed by KCl addition and measured after 15 to 30 mins by DiSC3-5 staining based fluorescence spectroscopic technique; assay type: subcellular; conditions: time 105-120 min
Escherichia coli [9] = assay: Antibacterial activity against Escherichia coli O157:H7 CICC 21530 assessed as bacterial growth inhibition incubated for 18 to 24 hrs by microtiter broth dilution method; assay type: functional; conditions: time 18-24 hrs; method in brief: as §1
Escherichia coli [10] = assay: Antibacterial activity against Escherichia coli ATCC 25922 assessed as bacterial growth inhibition incubated for 18 to 24 hrs by microtiter broth dilution method; assay type: functional; conditions: time 18-24 hrs; method in brief: as §2
Escherichia coli [11] = assay: Antibacterial activity against Escherichia coli ATCC 35150 assessed as bacterial growth inhibition incubated for 18 to 24 hrs by microtiter broth dilution method; assay type: functional; conditions: time 18-24 hrs; method in brief: as §2
Salmonella typhimurium = assay: Antibacterial activity against Salmonella typhimurium CMCC 51005 assessed as bacterial growth inhibition incubated for 18 to 24 hrs by microtiter broth dilution method; assay type: functional, Salmonella enterica subsp. enterica serovar Typhimurium; conditions: Salmonella enterica, time 18-24 hrs; method in brief: as §2
Staphylococcus aureus [12] = assay: Antibacterial activity against Staphylococcus aureus ATCC 29213 assessed as bacterial growth inhibition incubated for 18 to 24 hrs by microtiter broth dilution method; assay type: functional; conditions: time 18-24 hrs; method in brief: as §2
Staphylococcus aureus [13] = assay: Antibacterial activity against Staphylococcus aureus GIM 1.160 assessed as bacterial growth inhibition incubated for 18 to 24 hrs by microtiter broth dilution method; assay type: functional; conditions: time 18-24 hrs; method in brief: as §2
Listeria monocytogenes [14] = assay: Antibacterial activity against Listeria monocytogenes CICC 21662 assessed as bacterial growth inhibition incubated for 18 to 24 hrs by microtiter broth dilution method; assay type: functional; conditions: time 18-24 hrs; method in brief: as §2
Listeria monocytogenes [15] = assay: Antibacterial activity against Listeria monocytogenes CICC 21633 assessed as bacterial growth inhibition incubated for 18 to 24 hrs by microtiter broth dilution method; assay type: functional; conditions: time 18-24 hrs; method in brief: as §2
Staphylococcus aureus [16] = assay: Antibacterial activity against methicillin resistant Staphylococcus aureus ATCC 43300 assessed as bacterial growth inhibition incubated for 18 to 24 hrs by microtiter broth dilution method; assay type: functional; conditions: time 18-24 hrs; method in brief: as §1

For `CC[C@H](C)[C@H](NC(=O)CN)C(=O)NCC(=O)N[C@@H](C)C(=O)N[C@H](C(=O)N[C@@H](CC(C)C)C(=O)N[C@@H](CCCCN)C(=O)N[C@H](C(=O)N[C@@H](CC(C)C)C(=O)N[C@H](C(=O)N[C@H](C(=O)NCC(=O)N[C@@H](CC(C)C)C(=O)N1CCC[C@H]1C(=O)N[C@@H](C)C(=O)N[C@@H](CC(C)C)C(=O)N[C@H](C(=O)N[C@@H](CO)C(=O)N[C@@H](Cc1c[nH]c2ccccc12)C(=O)N[C@H](C(=O)N[C@@H](CCCCN)C(=O)N[C@@H](CCCNC(=N)N)C(=O)N[C@@H](CCCCN)C(=O)N[C@@H](CCCNC(=N)N)C(=O)N[C@@H](CCC(N)=O)C(=O)N[C@@H](CCC(N)=O)C(N)=O)[C@@H](C)CC)[C@@H](C)CC)[C@@H](C)O)[C@@H](C)O)C(C)C)C(C)C` [MELITTIN], the MIC (Salmonella paratyphi [1]) was 0.7 µM (≈ 1.99 µg/mL), the MIC [2] was 0.35 µM (≈ 0.996 µg/mL) and the MIC (Salmonella paratyphi [3]) was 0.7 µM (≈ 1.99 µg/mL). The MIC (Shigella flexneri) was 0.7 µM (≈ 1.99 µg/mL), the MIC (Salmonella enterica) was 0.7 µM (≈ 1.99 µg/mL) and the MIC (Salmonella enteritidis) was 1.41 µM (≈ 4.01 µg/mL). It also gave an MIC (Vibrio parahaemolyticus) of 1.41 µM (≈ 4.01 µg/mL), an MIC (Bacillus cereus) of 1.41 µM (≈ 4.01 µg/mL) and an MIC (Micrococcus luteus) of 0.7 µM (≈ 1.99 µg/mL). For the same compound, the MIC (Bacillus pumilus) was 0.35 µM (≈ 0.996 µg/mL), the MIC (Pseudomonas fluorescens) was 1.41 µM (≈ 4.01 µg/mL) and the MIC (Candida albicans) was 2.81 µM (≈ 8 µg/mL). It also gave an MHC10 (Erythrocyte) of 0.35 µM, a selectivity ratio [4] of 0.44 and a selectivity ratio [5] of 0.43. The hemolysis at 1 h, 64 µM [6] was 63.7%, the Activity (RAW264.7) was 1.85% and the Activity (Cell membrane [7]) was “Active”. The Activity (Cell membrane [8]) was “Active”.
`C[C@@H]1[C@H](O)[C@@H](C)/C=C/C=C/C=C/C=C/C=C/C=C/C=C/[C@H](O[C@@H]2O[C@H](C)[C@@H](O)[C@H](N)[C@@H]2O)C[C@@H]2O[C@](O)(C[C@@H](O)C[C@@H](O)[C@H](O)CC[C@@H](O)C[C@@H](O)CC(=O)O[C@H]1C)C[C@H](O)[C@H]2C(=O)O` [AMPHOTERICIN B] showed an MIC (Escherichia coli [9]) greater than 139 µM, an MIC (Escherichia coli [10]) greater than 139 µM and an MIC (Escherichia coli [11]) greater than 139 µM. For the same compound, the MIC (Salmonella paratyphi [1]) was greater than 139 µM, the MIC [2] was greater than 139 µM and the MIC (Salmonella paratyphi [3]) was greater than 139 µM. The MIC (Shigella flexneri) was greater than 139 µM, the MIC (Salmonella enterica) was greater than 139 µM and the MIC (Salmonella typhimurium) was greater than 139 µM. The MIC (Salmonella enteritidis) was greater than 139 µM, the MIC (Vibrio parahaemolyticus) was greater than 139 µM and the MIC (Staphylococcus aureus [12]) was greater than 139 µM. It also gave an MIC (Staphylococcus aureus [13]) greater than 139 µM, an MIC (Listeria monocytogenes [14]) greater than 139 µM and an MIC (Listeria monocytogenes [15]) greater than 139 µM. The MIC (Bacillus cereus) was greater than 139 µM, the MIC (Micrococcus luteus) was greater than 139 µM and the MIC (Bacillus pumilus) was greater than 139 µM. It also gave an MIC (Pseudomonas fluorescens) greater than 139 µM, an MIC (Staphylococcus aureus [16]) greater than 139 µM and an MIC (Candida albicans) of 4.33 µM (≈ 4 µg/mL). It also gave an MHC10 (Erythrocyte) of 0.54 µM.

From ChEMBL document CHEMBL4765236, “Insights into the Antimicrobial Activity and Cytotoxicity of Engineered α-Helical Peptide Amphiphiles” (J Med Chem, 2016)
